From ChEMBL document CHEMBL1250461, “Synthesis, binding and bioactivity of gamma-methylene gamma-lactam ecdysone receptor ligands: advantages of QSAR models for flexible receptors” (Bioorg Med Chem, 2010)

Experiments:
[1] = Binding affinity to Bovicola ovis recombinant ecdysone receptor ligand binding domain after 3 hrs by fluorescence polarization assay
Method in brief: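 B. ovis EcR_DEF/USP_DEF LBD heterodimer, co-expressed from baculovirus and purified by IMAC (2.51 mg/mL final). Competes with 36 nM fluorescein–inokosterone A conjugate in 50 mM sodium phosphate, 100 mM NaCl, pH 7.4 with 0.5 mg/mL BSA and 3% v/v DMSO. Compound range 3 nM–3 mM final. Incubated overnight at 4 °C, then 3 h at room temperature before polarisation (mP) read. Triplicate; IC50 from mean.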

Ecdysone receptor = biological target: T1, Ecdysone receptor (Lucilia cuprina, UniProt O18531); assay: Binding affinity to Lucilia cuprina recombinant ecdysone receptor ligand binding domain after 3 hrs by fluorescence polarization assay
T1 sequence (O18531 whole entry): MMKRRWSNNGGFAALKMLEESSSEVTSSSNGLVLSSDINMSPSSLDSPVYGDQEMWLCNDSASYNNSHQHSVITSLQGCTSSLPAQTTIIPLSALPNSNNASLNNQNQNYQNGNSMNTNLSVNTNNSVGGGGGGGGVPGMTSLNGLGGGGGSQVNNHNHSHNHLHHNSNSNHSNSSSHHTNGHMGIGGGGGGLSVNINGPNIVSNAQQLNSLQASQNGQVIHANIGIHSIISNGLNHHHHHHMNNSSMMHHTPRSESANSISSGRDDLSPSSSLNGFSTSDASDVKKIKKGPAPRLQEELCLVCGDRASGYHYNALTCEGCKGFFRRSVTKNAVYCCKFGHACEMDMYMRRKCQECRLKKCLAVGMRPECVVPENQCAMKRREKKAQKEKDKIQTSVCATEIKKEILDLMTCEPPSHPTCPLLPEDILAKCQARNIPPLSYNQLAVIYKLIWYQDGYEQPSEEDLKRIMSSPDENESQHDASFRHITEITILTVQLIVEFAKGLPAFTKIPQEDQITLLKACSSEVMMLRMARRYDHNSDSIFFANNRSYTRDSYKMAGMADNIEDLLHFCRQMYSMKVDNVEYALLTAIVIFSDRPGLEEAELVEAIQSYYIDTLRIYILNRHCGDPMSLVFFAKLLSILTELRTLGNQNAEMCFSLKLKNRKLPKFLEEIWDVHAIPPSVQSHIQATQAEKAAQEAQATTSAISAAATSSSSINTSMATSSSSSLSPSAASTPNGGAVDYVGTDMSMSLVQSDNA
Method in brief: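 L. cuprina EcR_DEF/USP_DEF LBD heterodimer, baculovirus co-expressed and IMAC-purified, used at 1.14 mg/mL. Fluorescence polarisation competition against 36 nM fluorescein–inokosterone A conjugate, with 0.5 mg/mL BSA and 3% v/v DMSO in 50 mM sodium phosphate/100 mM NaCl, pH 7.4. Test range 3 nM–3 mM final. Overnight at 4 °C, then 3 h re-equilibration at room temperature, mP read. Triplicate on one plate; IC50 from mean.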

Row | IC50 [1] | IC50 (Ecdysone receptor) | SMILES
1 | 71 µM | – | C=C1C(CCCC)=C(C#N)C(=O)N1c1c(C)cccc1[N+](=O)[O-]
2 | 7 µM | – | C=C1C(C)=C(C#N)C(=O)N1c1cc(Cl)c(Cl)cc1Cl
3 | 55 µM | – | C=C1C(C)=C(C#N)C(=O)N1c1c(C)cc(Cl)cc1Cl
4 | 48 µM | – | C=C1C(C)=C(C#N)C(=O)N1c1c(C)cc(Cl)cc1C
5 | 68 µM | – | C=C1C(C)=C(C#N)C(=O)N1c1c(C)cc(C)cc1C
6 | 17.5 µM | – | C=C1C(CC)=C(C#N)C(=O)N1c1cccc(Cl)c1Cl
7 | 15 µM | – | C=C1C(CC)=C(C#N)C(=O)N1c1cccc(Cl)c1C
8 | 80 µM | – | C=C1C(CC)=C(C#N)C(=O)N1c1c(C)cccc1CC
9 | 5.5 µM | 7.25 µM | C=C1C(CC)=C(C#N)C(=O)N1c1cc(Cl)c(Cl)cc1Cl
10 | 160 µM | – | C=C1C(CC)=C(C#N)C(=O)N1c1c(Cl)cc(Cl)cc1Cl
11 | 11 µM | – | C=C1C(CC(C)C)=C(C#N)C(=O)N1c1ccccc1C
12 | 85 µM | – | C=C1C(C)=C(C#N)C(=O)N1C1CCCC1
13 | 50 µM | – | C=C1C(C)=C(C#N)C(=O)N1C1CCCCC1
14 | 27.5 µM | – | C=C1C(CCC)=C(C#N)C(=O)N1C1CCCCC1
15 | 250 µM | – | C=C1C(C)=C(C#N)C(=O)N1C1CCCC(C)C1C (stereo not drawn)
16 | 48 µM | – | C=C1C(C)=C(C#N)C(=O)N1C1CC2CCC1C2 (stereo not drawn)
17 | 26 µM | – | C=C1C(C)=C(C#N)C(=O)N1C1CCCc2ccccc21 (stereo not drawn)
18 | 37.5 µM | – | C=C1C(C)=C(C#N)C(=O)N1Cc1ccccc1Cl
19 | 95 µM | – | C=C1C(C)=C(C#N)C(=O)N1c1ccc(Cl)cn1
20 | 45 µM | – | C=C1C(C)=C(C#N)C(=O)N1c1ncc(Cl)cc1Cl
21 | 26 µM | – | C=C1C(C)=C(C#N)C(=O)N1c1cnc2ccccc2c1
22 | 90 µM | – | C=C1C(C)=C(C#N)C(=O)N1c1nccs1
23 | 45 µM | – | C=C1C(C)=C(C(C)=O)C(=O)N1c1cc(Cl)c(Cl)cc1Cl
24 | 55 µM | – | C=C1C(C)=C(C#N)C(=O)N1c1ccccc1Cl

Row | IC50 [1] | IC50 (Ecdysone receptor) | SMILES
25 | 37.5 µM | – | C=C1C(C)=C(C#N)C(=O)N1c1ccccc1Br
26 | 80 µM | – | C=C1C(C)=C(C#N)C(=O)N1c1ccccc1C
27 | 22.5 µM | – | C=C1C(C)=C(C#N)C(=O)N1c1ccccc1C(C)C
28 | 17.5 µM | – | C=C1C(C)=C(C#N)C(=O)N1c1ccccc1C(C)(C)C
29 | 27.5 µM | 48 µM | C=C1C(C)=C(C#N)C(=O)N1c1ccccc1C(F)(F)F
30 | 11 µM | – | C=C1C(C)=C(C#N)C(=O)N1c1ccccc1OC
31 | 350 µM | – | C=C1C(C)=C(C#N)C(=O)N1c1ccccc1OCC
32 | 19 µM | – | C=C1C(C)=C(C#N)C(=O)N1c1cccc(Cl)c1
33 | 25 µM | – | C=C1C(C)=C(C#N)C(=O)N1c1cccc(SC)c1
34 | 22 µM | – | C=C1C(C)=C(C#N)C(=O)N1c1cccc(C(F)(F)F)c1
35 | 150 µM | – | C=C1C(C)=C(C#N)C(=O)N1c1ccc(N(C)C)cc1
36 | 575 µM | – | C=C1C(C)=C(C#N)C(=O)N1c1ccc(NC(C)=O)cc1
37 | 22.5 µM | – | C=C1C(C)=C(C#N)C(=O)N1c1cccc(Cl)c1Cl
38 | 90 µM | – | C=C1C(C)=C(C#N)C(=O)N1c1ccc(F)cc1F
39 | 150 µM | – | C=C1C(C)=C(C#N)C(=O)N1c1ccc(OC)cc1OC
40 | 12.5 µM | – | C=C1C(C)=C(C#N)C(=O)N1c1cc(Cl)ccc1Cl
41 | 92.5 µM | – | C=C1C(C)=C(C#N)C(=O)N1c1cc(Cl)ccc1O
42 | 650 µM | – | C=C1C(C)=C(C#N)C(=O)N1c1cc(Cl)ccc1OC
43 | 160 µM | – | C=C1C(C)=C(C#N)C(=O)N1c1c(C)cccc1[N+](=O)[O-]
44 | 20 µM | – | C=C1C(C)=C(C#N)C(=O)N1c1ccc(F)c([N+](=O)[O-])c1
45 | 67.5 µM | – | C=C1C(C)=C(C#N)C(=O)N1c1ccc2c(c1)OCO2
46 | 9.8 µM | 27.5 µM | C=C1C(C)=C(C#N)C(=O)N1c1cc(Cl)cc(Cl)c1
47 | 15 µM | – | C=C1C(C)=C(C#N)C(=O)N1c1ccc(Cl)c(Cl)c1Cl
48 | 17.5 µM | – | C=C1C(CCCC)=C(C#N)C(=O)N1c1c(C)cc(Cl)cc1C(C)C

Row | IC50 [1] | IC50 (Ecdysone receptor) | SMILES
49 | 11 µM | – | C=C1C(CCCC)=C(C#N)C(=O)N1c1c(C)cc(C)cc1C
50 | 21 µM | – | C=C1C(CCCC)=C(C#N)C(=O)N1c1cc(OC)c(OC)c(OC)c1
51 | 6.8 µM | – | C=C1C(CC(C)C)=C(C#N)C(=O)N1c1cc(Cl)ccc1Cl
52 | 45 µM | – | C=C1C(CC(C)C)=C(C#N)C(=O)N1c1c(Cl)c(Cl)cc(Cl)c1Cl
53 | 88 µM | – | CN(C(=O)C1CCCCC1)N1C(=O)C(C#N)=C2CCCC=C21
54 | 25 µM | – | C=C1C(C)=C(C#N)C(=O)N1c1ccccc1-c1ccccc1
55 | 45 µM | – | C=C1C(C)=C(C#N)C(=O)N1c1ccccc1OC(F)(F)F
56 | 8.5 µM | – | C=C1C(c2ccccc2)=C(C#N)C(=O)N1c1cc(Cl)ccc1Cl
57 | 12.5 µM | – | C=C1C(c2ccccc2)=C(C#N)C(=O)N1c1cc(C)ccc1F
58 | 25 µM | – | C=C1C(C)=C(C#N)C(=O)N1c1ccccc1Oc1ccccc1
59 | 22.5 µM | – | C=C1C(C)=C(C#N)C(=O)N1c1ccccc1Cc1ccccc1
60 | 18 µM | – | C=C1C(C)=C(C#N)C(=O)N1c1cccc(Oc2ccccc2)c1
61 | 22 µM | – | C=C1C(CCCCCCCC)=C(C#N)C(=O)N1c1c(C)cc(C)cc1C
62 | 2300 µM | – | CCC/C=C1\C(C)=C(C#N)C(=O)N1c1c(C(C)(C)C)ccc(Cl)c1C
63 | 65 µM | – | COc1cc(OC)cc(N2C(=O)C(C#N)=C(C)/C2=C/C(C)C)c1
64 | 35 µM | – | C=C1C(C)=C(C#N)C(=O)N1c1ccc(-c2ccccc2)cc1
65 | 400 µM | – | C=C1C(C)=C(C#N)C(=O)N1c1ccc(N(C)C(C)=O)cc1
66 | 5 µM | 6.5 µM | C=C1C(C)=C(C#N)C(=O)N1c1cc(C(C)(C)C)ccc1C(C)(C)C
67 | 15 µM | – | C=C1C(C)=C(C#N)C(=O)N1c1ccc(Cl)c2ccccc12
68 | 72.5 µM | – | C=C1C(CC)=C(C#N)C(=O)N1NC(=O)c1ccc(Cl)cc1
69 | 4.5 µM | – | C=C1C(C)=C(C#N)C(=O)N1c1cc(C(F)(F)F)ccc1C(F)(F)F
70 | 55 µM | – | C=C1C(C)=C(C#N)C(=O)N1c1cc([N+](=O)[O-])ccc1OC
71 | 55 µM | – | C=C1C(C)=C(C#N)C(=O)N1c1cc(Cl)ccc1OC(=O)CC
72 | 16 µM | – | C=C1C(C)=C(C(=O)C(C)C)C(=O)N1c1cc(Cl)c(Cl)cc1Cl

Row | IC50 [1] | IC50 (Ecdysone receptor) | SMILES
73 | 11 µM | – | C=C1C(C)=C(C(=O)OCC)C(=O)N1c1cc(Cl)c(Cl)cc1Cl
74 | 20.8 µM | 23.5 µM | C=C1C(C)=C(C#N)C(=O)N1c1c(C(C)C)cccc1C(C)C
75 | 160 µM | – | C=C1C(C)=C(C#N)C(=O)N1c1c(C)cccc1C(C)(C)C
76 | 150 µM | – | C=C1C(C)=C(C#N)C(=O)N1c1c(CC)cccc1C(C)(C)C
77 | 18 µM | – | C=C1C(C)=C(C(=O)c2ccccc2)C(=O)N1c1cc(C(F)(F)F)ccc1Cl
78 | 58 µM | – | C=C1C(C)=C(C(=O)c2ccccc2)C(=O)N1c1c(C)cccc1C(C)C
79 | 11.3 µM | 8.5 µM | C=C1C(C)=C(C#N)C(=O)N1c1cc(Cl)c(C(C)(C)C)cc1Cl
80 | 20 µM | – | C=C1C(C)=C(C#N)C(=O)N1c1c(C)cc(Cl)cc1C(C)C
81 | 160 µM | – | C=C1C(C)=C(C#N)C(=O)N1c1c(C)cc(C)cc1C(F)(C(F)(F)F)C(F)(F)F
82 | 2250 µM | – | C=C1C(C)=C(C(=O)c2ccccc2)C(=O)N1c1c(C(C)C)cccc1C(C)C
83 | 9 µM | – | C=C1C(C)=C(C(=O)c2ccccc2)C(=O)N1c1cc(Cl)c(Cl)cc1Cl
84 | 40 µM | – | C=C1C(CC)=C(C#N)C(=O)N1c1ccccc1C(C)(C)C
85 | 26 µM | – | C=C1C(CC)=C(C#N)C(=O)N1c1ccccc1OC(F)(F)F
86 | 44 µM | – | C=C1C(C)=C(C(=O)c2ccccc2)C(=O)N1c1c(C)cc(C)cc1C
87 | 45 µM | – | C=C1C(CC)=C(C#N)C(=O)N1c1c(C)cccc1C(C)C
88 | 48 µM | – | C=C1C(CCC)=C(C#N)C(=O)N1c1c(C)cccc1CC
89 | 10.5 µM | – | C=C1C(CCC)=C(C#N)C(=O)N1c1c(C)cccc1C(C)C
90 | 9.5 µM | 15 µM | C=C1C(C(C)C)=C(C#N)C(=O)N1c1ccccc1C(C)(C)C
91 | 11 µM | – | C=C1C(C(C)C)=C(C#N)C(=O)N1c1c(C)cc(Cl)cc1C
92 | 55 µM | – | C=C1C(C(C)C)=C(C#N)C(=O)N1c1c(C)cc(C)cc1C
93 | 15 µM | – | C=C1C(CCCC)=C(C#N)C(=O)N1c1ccccc1OC(F)(F)F
94 | 35 µM | – | C=C1C(CCCC)=C(C#N)C(=O)N1c1c(C)cccc1C
95 | 20.3 µM | – | C=C1C(CCCC)=C(C#N)C(=O)N1c1c(C)cccc1C(C)C
96 | 85 µM | – | C/C=C1\C(C)=C(C#N)C(=O)N1c1c(Cl)cc(Cl)cc1Cl (mixture of isomers)
